# Measurements reported in ChEMBL document CHEMBL3243935, “Analgesic and tranquilizing activity of 5,8-disubstituted 2-aminomethyl-3,4-dihydronaphthalenes” (J Med Chem, 1978).
# Active and inactive are the calls of the source.
# Key:
# [1] = tested on: Rattus norvegicus; assay: Neuroleptic activity in ip dosed Sprague-Dawley CD rat assessed as reversal of amphetamine-induced stereotypy compound administered 1hr prior challenge; format: functional
# Method in brief: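 Rats dosed ip, then given amphetamine sulfate 5 mg/kg 1 h later. The ED50 is the dose that reverses the amphetamine-induced stereotypy.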
# [2] = tested on: Mus musculus; assay: Analgesic activity in Swiss CD mouse at 100 mg/kg, ip measured 0.5 hr post treatment by hot-plate method relative to control; format: functional; settings: route intraperitoneal
# Method in brief: (§1)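 Male mice, about 20 g, dosed ip in saline. Each mouse was dropped into a glass cylinder on an aluminium plate held at 57 °C. Latency to the first flick of a hind foot was timed at 0.5 and 2 h post-dose, with a 10-s cutoff. At least ten mice per dose. Percent control = mean latency ÷ mean control latency × 100; 200% was the lower bound of activity.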
# [3] = tested on: Mus musculus; assay: Analgesic activity in Swiss CD mouse assessed as elevation of response latency at 100 mg/kg, ip measured 2 hrs post treatment by tail flick method relative to control; format: functional; settings: route intraperitoneal
# Method in brief: (§2)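 Male mice, about 20 g, dosed ip in saline (solution or suspension). High-intensity heat was focused on the tail, and latency to a sudden tail flick was timed, with a 10-s cutoff. Tests ran at 0.5 and 2 h post-dose, with at least ten mice per dose. Percent control = mean latency ÷ mean control latency × 100; 200% was the lower bound of activity.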
# [4] = tested on: Rattus norvegicus; assay: Neuroleptic activity in decarboxylase-inhibited Sprague-Dawley CD rat brain assessed as increase in DOPA accumulation at 0.056 mmol/kg relative to control; format: functional; design: scale not given: the % may be the effect or the level left
# [5] = tested on: Mus musculus; assay: Analgesic activity in Swiss CD mouse at 100 mg/kg, ip measured 2 hrs post treatment by hot-plate method relative to control; format: functional; settings: route intraperitoneal; method in brief: as §1
# [6] = tested on: Mus musculus; assay: Analgesic activity in Swiss CD mouse assessed as elevation of response latency at 100 mg/kg, ip measured 0.5 hr post treatment by tail flick method relative to control; format: functional; settings: route intraperitoneal; method in brief: as §2
# [7] = tested on: Rattus norvegicus; assay: Neuroleptic activity in decarboxylase-inhibited Sprague-Dawley CD rat brain assessed as increase in DOPA accumulation at 0.001 mmol/kg relative to control; format: functional; design: scale not given: the % may be the effect or the level left
# [8] = tested on: Mus musculus; assay: Analgesic activity in Swiss CD mouse at 100 mg/kg, ip bid for 4 days by tail flick method relative to control in presence of naloxone; format: functional, organism-based; design: dose 100 mg/kg
# [9] = tested on: Mus musculus; assay: Analgesic activity in Swiss CD mouse at 100 mg/kg, ip bid for 4 days measured after naloxone challenge on day 4 by hot-plate method relative to control; format: functional, organism-based; design: dose 100 mg/kg
# [10] = tested on: Canis familiaris; assay: Analgesic activity in po dosed dog assessed as increase in response threshold by radiant heat method; format: functional; settings: Canis lupus familiaris
# Method in brief: (§3)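 Male mongrel dogs, 9-12 kg. The response threshold was the reflex fasciculation of the back muscles under radiant heat. Testing was at 0.5 and 2 h post-dose, with the end point expressed as percent of control latency.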
# [11] = tested on: Mus musculus; assay: Analgesic activity in Swiss CD mouse at 100 mg/kg, ip bid for 4 days measured after 4 days by hot-plate method relative to control; format: functional, organism-based; design: dose 100 mg/kg
# Method in brief: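 Tolerance test in male mice: 100 mg/kg ip bid for 4 days, with hot-plate latency measured against control. A parallel group received morphine sulfate 10 mg/kg ip bid.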
# [12] = tested on: Rattus norvegicus; assay: Analgesic activity in Sprague-Dawley CD rat at 32 mg/kg, ip measured 0.5 to 2 hrs post treatment by flinch-jump method relative to control; format: functional, organism-based; design: dose 32 mg/kg
# Method in brief: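 Male rats, 200-300 g, dosed ip (saline solution or suspension). A single rising series of 1-s foot shocks was given just before and at 0.5 and 2 h after dosing. The minimum shock intensity (mA) evoking each behaviour was recorded. No response at the 2.2-mA level counted as activity. At least five rats per dose.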
# [13] = tested on: Rattus norvegicus; assay: Neuroleptic activity in decarboxylase-inhibited Sprague-Dawley CD rat brain assessed as increase in DOPA accumulation at 0.1 mmol/kg relative to control; format: functional; design: scale not given: the % may be the effect or the level left
# [14] = tested on: Mus musculus; assay: Analgesic activity in Swiss CD mouse at 100 mg/kg, ip bid for 4 days by hot-plate method relative to control in presence of naloxone; format: functional, organism-based; design: dose 100 mg/kg
# [15] = tested on: Canis familiaris; assay: Analgesic activity in dog assessed as increase in response threshold at 3.2 mg/kg, sc measured 0.5 to 2 hrs post treatment by radiant heat method relative to control; format: functional, Canis lupus familiaris; settings: route subcutaneous
# Method in brief: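 Male mongrel dogs (9-12 kg) received the agent sc in saline solution or suspension. The radiant heat stimulus end point was reflex fasciculation of the back muscles. Each animal was tested 0.5 and 2 h after dosing, and the end point was expressed as percent of control latency.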
# [16] = tested on: Mus musculus; assay: Toxicity in Swiss CD mouse assessed as loss of righting reflex at 100 mg/kg, ip measured 0.5 hr post treatment; format: organism-based; design: dose 100 mg/kg, route intraperitoneal; settings: in vivo
# Method in brief: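 Male Swiss CD mice (about 20 g) given compound ip in saline solution or suspension, usually 5 mL/kg, during hot-plate/tail-flick screening. At least ten mice per dose. Loss of righting reflex noted at 0.5 h after dosing.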
# [17] = tested on: Canis familiaris; assay: Analgesic activity in dog assessed as increase in response threshold at 16 mg/kg, sc measured 0.5 to 2 hrs post treatment by radiant heat method relative to control; format: functional, organism-based; design: dose 16 mg/kg; settings: Canis lupus familiaris; method in brief: as §3
# [18] = tested on: Mus musculus; assay: Analgesic activity in Swiss CD mouse assessed as elevation of response latency at 56 mg/kg, ip measured 0.5 hr post treatment by tail flick method relative to control; format: functional; settings: route intraperitoneal; method in brief: as §2
# [19] = tested on: Mus musculus; assay: Analgesic activity in Swiss CD mouse assessed as elevation of response latency at 56 mg/kg, ip measured 2 hrs post treatment by tail flick method relative to control; format: functional; settings: route intraperitoneal; method in brief: as §2
# [20] = tested on: Mus musculus; assay: Analgesic activity in Swiss CD mouse at 56 mg/kg, ip measured 0.5 hr post treatment by hot-plate method relative to control; format: functional; settings: route intraperitoneal; method in brief: as §1
# [21] = tested on: Mus musculus; assay: Analgesic activity in Swiss CD mouse at 56 mg/kg, ip measured 2 hrs post treatment by hot-plate method relative to control; format: functional; settings: route intraperitoneal; method in brief: as §1
SMILES,ED50 [1] [mg/kg],Activity [2] [%],Activity [3] [%],Activity [5] [%],Activity [6] [%],also measured
Br.COc1ccc(Cl)c2c1CCC(CN1CCOCC1)=C2,> 32,95,125,90,136,Activity [4]: 243%
CCOC1(c2ccccc2)CCN(CC2=Cc3c(Cl)ccc(OC)c3CC2)CC1,–,262,157,156,196,Activity [7]: 491%
Br.COc1ccc(Cl)c2c1CCC(CN1CCCC1)=C2,32,282,135,117,238,Activity [8]: Active; Activity [9]: Active; ED50 [10]: 16.2 mg/kg; Activity [11]: Active; Activity [12]: Active; Activity [13]: 288%; Activity [14]: Active; Activity [15]: 50%
CCc1ccc2c(c1)C=C(CN1CCCC1)CC2.Cl,–,–,198,130,–,Activity [16]: Toxic
CCOC(=O)C1(c2ccccc2)CCN(C)CC1 [MEPERIDINE],–,–,–,–,–,Activity [17]: Active; Activity [18]: 194%; Activity [19]: 160%; Activity [20]: 296%; Activity [21]: 231%
